# Source: PubChem (SRMLSC)
# Only some compounds are listed: those with a hit (about 2.6% of all), similar ones and a draw of the others.
# BB579 growth dn – growth inhibitors of yeast BB579 in restrictive medium, primary screen, yeast lifespan-shortening project, S. cerevisiae; 140,000 tested, 0.51% active; OD615, 48 h; inhibition, % at 10 µM;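 active means inhibition above a set limit, 3 SD over the mean compound inhibition, cut at about 44% in these data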
#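 Test system: Saccharomyces cerevisiae DeaD strain BB579, replicative lifespan model yeast | Buffer or medium: Restrictive CSMM-D medium | Doses: One dose, 10 µM compound with 0.25% DMSO | Incubation: 48 h exposure, 30 °C | Detection: Culture absorbance at 615 nm | Control set: Amphotericin B at 10 µg/mL as positive control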
# Yeast lifespan up – compounds extending yeast replicative lifespan, primary screen, S. cerevisiae, OD615; S. cerevisiae growth with nicotinamide; deaD strain in restrictive glucose medium; 130,000 tested, 0.68% active; inhibition of the nicotinamide effect, % at 10 µM;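 active means inhibition above a set limit, placed 3 SD over the median of all compounds, cut at about 26% in these data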
#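 Buffer or medium: CSMM-D glucose medium, restrictive; test system: modified budding yeast, DeaD strain; compound: single dose 10 µM compound, 0.25% DMSO; schedule: culture preincubation 4 h, compound exposure 48 h, both 30 °C; detection: optical density (absorbance) at 615 nm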
# RAM inhibit – inhibitors of the yeast RAM network, primary screen, dse1pr::URA3 reporter, 5-FOA selection. S. cerevisiae dse1pr::URA3 reporter, 5-FOA growth OD615, 2 d; analog-sensitive cbk1-as2 kinase mutant strain. inhibition, % at 50 µM. 190,000 tested, 1.8% active;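 active means inhibition above a set limit, 3 SD over mean compound inhibition, cut at about 8.4% in these data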;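 further: inhibition rescues growth on 5-FOA so higher OD means more RAM inhibition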
# RAM 5-FOA – 5-FOA growth of efflux-deficient control yeast, dose response, counter-screen for RAM network inhibitor project, S. cerevisiae, OD615 | shares compounds with RAM inhibit | max inhibition, % | S. cerevisiae efflux-deficient reporter strain, 5-FOA growth OD615, 2 days | 1,200 tested, under 10 active; call rule not given here
# Numbers stand for hits; n = inactive; x = no result given.
SMILES,BB579 growth dn,Yeast lifespan up,RAM inhibit,others
C=CCN(c1ccc(C(=O)N(CC)CC)cc1)S(C)(=O)=O,n,x,n,
CN1CCC2(CC1)CC(NC=O)c1ccccc1O2 (stereo not drawn),x,x,n,
O=C1CCCN1c1ccc(S(=O)(=O)O)cc1 (tested in a mixture with another compound),n,n,n,
O=C(COc1ccccc1)c1cn(Cc2ccccc2)c2ccccc12,n,n,11.8,RAM 5-FOA=n
O=c1[nH]c(O)c(N=Nc2ccc3c(c2)OCCO3)c(=O)[nH]1,x,x,n,
Cc1cc(C)cc(N2C(=O)NC(=O)/C(=C\C=C\c3ccco3)C2=O)c1,n,28.4,n,
CCOc1ccc(NC(=O)c2c(C)nn(Cc3ccccc3)c2Cl)cc1,n,n,n,
CC1(C)OC(c2ccccc2)=C/C(=C/C=C2C(=O)NC(=S)NC2=O)O1,x,x,17.6,RAM 5-FOA=n
O=C1NC(=O)N(Cc2ccco2)C(=O)/C1=C/c1cccn1CCOc1ccccc1Cl,n,n,8.7,
O=C1NC(=O)N(Cc2ccccc2)C(=O)/C1=C\c1ccco1,x,x,n,
CC(C)Oc1cccc(NC(=O)c2cccn(Cc3ccc4c(c3)OC(F)(F)O4)c2=O)c1,n,n,13.0,RAM 5-FOA=n
CN1/C(=C\C=C2C(=O)NC(=S)NC2=O)C(C)(C)c2ccccc21,x,x,11.4,RAM 5-FOA=n
COc1cccc(-n2c(=S)[nH]c3ccccc3c2=O)c1,x,x,n,
C/C(=N\N1CCN(C)CC1)c1c(O)n(Cc2ccccc2)c(=O)[nH]c1=O,n,n,n,
Cc1c(N=Nc2c(O)n(C)c(=O)n(C)c2=O)c(=O)n(-c2ccccc2)n1C,n,n,n,
CCN(CCNc1ccc([N+](=O)[O-])c2cccnc12)S(=O)(=O)c1ccccc1,n,n,n,
Cc1ccc(-n2nc(C)c(C3C(C#N)=C(N)Oc4c3c(=O)oc3ccccc43)c2Cl)cc1 (stereo not drawn),n,n,n,
CCOC(=O)C1(CCOc2ccccc2)CCN(Cc2ccc(C)s2)CC1,x,x,n,
CCNc1cc(N2CCNCC2)ccc1[N+](=O)[O-],x,x,n,
CC(C)c1ccc(N2C(=O)NC(=O)/C(=C/C=C/c3ccco3)C2=O)cc1,n,n,n,
Cc1ccc(NP(=O)(Oc2ccccc2F)Oc2ccccc2F)cc1,n,n,n,
Cn1c(O)c(/C=C/C=Nc2ccccc2)c(=O)n(C)c1=S,n,n,n,
Cc1cccc(NP(=O)(Oc2ccccc2F)Oc2ccccc2F)c1C,n,n,8.7,
CN(CCc1nnc(N)s1)[N+](=O)[O-],x,x,n,
Cc1ccc(N2C(=O)NC(=O)/C(=C/C=C/c3ccco3)C2=O)cc1,n,27.1,n,
SMILES,BB579 growth dn,Yeast lifespan up,RAM inhibit,others
CCC(=O)c1cn(Cc2ccccc2)c2ccccc12,x,x,n,
CC(C)CCNC(=O)c1c(N)n(CC2CCCO2)c2nc3ccccc3nc12 (stereo not drawn),n,n,n,
O=c1c2ccc(Cl)cc2[nH]c(=S)n1-c1cccnc1,x,x,16.1,RAM 5-FOA=n
CCC(=O)Oc1ccc(C(=O)Nc2cccc(C(=O)c3ccccc3)c2)cc1,n,n,12.3,RAM 5-FOA=n
CC(Cc1ccccc1)NC(=O)NC(C)Cc1ccccc1 (stereo not drawn),n,n,n,
Clc1ccc2c(c1)C(c1ccccc1Cl)=NCc1nnc(N3CCN(CCOc4ccccc4)CC3)n1-2,n,n,n,
O=c1[nH]c(=S)n(Cc2ccc(F)cc2)c(O)c1/C=N/N1CCCCCC1,n,n,n,
COc1cc(OC)c(C=O)c(OC(=O)N(C)C)c1,x,x,n,
CN1C2CCC1/C(=C/c1ccccn1)C(=O)/C2=C\c1ccccn1,n,37.2,n,
CC(C)CCNC(=O)c1cc(C(=O)c2cc(F)ccc2O)cn(CCC(C)C)c1=O,x,x,n,
CN1C(=O)C(=Cc2ccc(N3CCOCC3)o2)C(=O)N(C)C1=O,n,n,n,
CCN(CCNc1ccc([N+](=O)[O-])c2cccnc12)S(=O)(=O)c1ccc(Cl)cc1,n,n,9.5,
COc1ccc(CC2(CCc3ccncc3)C(=O)NC(=O)NC2=O)c(OC)c1,x,x,n,
CCOC(=O)Cc1csc(NC(=O)c2c(O)c3ccccc3n(CCC(C)C)c2=O)n1,x,x,12.4,RAM 5-FOA=n
CCC(C)NC(=O)c1c(N)n(CC2CCCO2)c2nc3ccccc3nc12 (stereo not drawn),n,n,9.1,
CC12CN3CC(C)(CN(C1)C3c1cccs1)C2O (stereo not drawn),n,n,n,
O=C(Nc1cccc(C(F)(F)F)c1)c1cccn(Cc2ccc3c(c2)OC(F)(F)O3)c1=O,n,n,13.6,RAM 5-FOA=n
Cc1ccc(CN2C3CCCC2CC(NC(=S)NCc2ccccc2)C3)cc1 (stereo not drawn),x,x,n,
CC(=O)c1ccc(OC(C)C)c(Cc2c(O)[nH]c(=S)[nH]c2=O)c1,x,x,n,
CC(C)CCNC(=O)c1cc(C(=O)c2cc(Br)ccc2O)cn(CCC(C)C)c1=O,x,x,9.2,
CN(C[C@H](Cc1ccccc1)N(C[C@H](Cc1ccccc1)N(CCC(C)(C)C)N=O)N=O)N=O,x,x,12.8,RAM 5-FOA=n
CN1C(=O)C(=Cc2ccc(N3CCCCCC3)o2)C(=O)N(C)C1=S,n,n,8.7,
O=C(NC1CONC1=O)OCC(Cl)(Cl)Cl (stereo not drawn),n,n,n,
Cn1cc(C(=O)N2CCCCC2)c2ccccc21,x,x,n,
CCCCn1c(=O)c(C(=O)Nc2ccsc2C(=O)OC)c(O)c2ccccc21,n,n,n,
SMILES,BB579 growth dn,Yeast lifespan up,RAM inhibit,others
O=C(c1ccc(Cl)cc1)C1CCCN(Cc2ccc3ncccc3c2)C1 (stereo not drawn),x,x,n,
CN(C)C(=O)Oc1ccc(C(=O)c2ccccc2)cc1,n,x,n,
CCCCN1C(=O)/C(=C/C=C/c2ccco2)C(=O)NC1=S,n,n,n,
CCN(CC)C(=O)c1ccc(N2C(=O)C3CC=C(Cl)CC3C2=O)cc1 (stereo not drawn),n,26.4,n,
O=c1[nH]c(=S)[nH]c(O)c1N=Nc1ccc2c(c1)OCO2,x,x,10.0,
Cc1cc(C)cc(NC2=NCCCS2)c1,x,x,n,
CCN(CC)C1=NC(=[N+](CC)CC)c2ccccc21,n,n,n,
C=CCN1C(=O)NC(=O)/C(=C/c2ccoc2)C1=O,n,n,n,
CNC(=O)c1cccn(Cc2cc(C(F)(F)F)cc(C(F)(F)F)c2)c1=O,x,x,n,
CC1(C)C2([N+](=O)[O-])CN3CN(C2)CC1([N+](=O)[O-])C3,x,x,n,
O=C(N/N=C/C1C(=O)NC(=S)N(c2ccccc2)C1=O)c1cc(Br)c(O)c(Br)c1 (stereo not drawn),x,x,n,
CC(C)CCN(N=O)[C@@H](Cc1ccccc1)CN(N=O)[C@@H](Cc1ccccc1)CN(C)N=O,x,x,19.8,RAM 5-FOA=n
CNC(=O)c1cccn(Cc2ccc(C(F)(F)F)cc2)c1=O,x,x,n,
CCc1ccccc1N1C(=O)NC(=O)/C(=C\c2cc(C)n(C)c2C)C1=O,n,n,n,
CCCCCCN=Cc1c(O)n(C)c(=O)n(C)c1=O,n,n,n,
COc1ccc(C)cc1NC(=O)c1c(C)nn(Cc2ccccc2)c1Cl,n,n,13.2,RAM 5-FOA=n
O=C1NC(=O)C(=Cc2ccc(OCC(=O)N3CCOCC3)cc2)C(=O)N1,n,n,n,
